The list is not random: actives were taken first. Their share in the collection is about 2.6%.
E coli RNAP: Escherichia coli RNA polymerase inhibition; P0A8V2; 62,000 compounds, 0.2% hits; E. coli RNA polymerase, fluorescence transcription assay; inhibition, %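 (tested at 10 µM)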; in the data active means inhibition above about 20%
S1P3 agonist: agonists of human S1P3 receptor | Q99500 | S1P3 NFAT-BLA reporter cells, agonism, FRET ratio; relative to 1 µM S1P, basal subtracted | activation, % at 4.5 µM | 60,000 compounds, 0.1% hits | AID 373;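 active means activation above the screen-wide mean plus 3 SD, cut at about 4.5% in these data, passing the limit was not always enough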
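Assay system: CHO cells stably expressing human S1P3, Gα16 and NFAT-β-lactamase reporter. Timing: overnight plating, 4 h compound 37 °C, 2 h substrate RT. Signal: β-lactamase FRET emission ratio 460/535 nm. Measure: percent activation versus median 1 µM S1P response, basal-subtracted, per plate. Repeats: primary screen single test, confirmation screen in triplicate.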
5HT1E ag: 5-HT1E (human) receptor agonism; CHO 5-HT1E Ga15 NFAT-bla reporter, FRET; 0% DMSO wells, 100% control agonist wells; activation, % at 6 µM; 65,000 compounds, 0.69% hits;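 active means activation above a set limit, the screen-wide mean activation plus 3 SD, cut at about 8.5% in these data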
HTR1E antagonist: 5-HT1E (human) receptor antagonism | P28566 | CHO 5-HT1E Ga15 NFAT-bla reporter, FRET, antagonist | inhibition, % at 6 µM | 65,000 compounds, 0.99% hits;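 active means inhibition above a set limit, the mean inhibition across every tested compound plus 3 SD, cut at about 29% in these data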;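 further: signal is the 460 over 535 nm emission ratio of beta-lactamase substrate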
5HT1a ag: agonists of human 5-HT1a serotonin receptor; 65,000 compounds, 0.56% hits; AID 567; CHO 5-HT1a Ga15 NFAT-bla reporter, FRET ratio; 0% basal, 100% maximal reference agonist; activation, % at 10 µM; P08908;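 active means activation above the screen-wide mean activation plus 3 SD, cut at about 19% in these data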
Target sequence (P08908 whole entry, looked up): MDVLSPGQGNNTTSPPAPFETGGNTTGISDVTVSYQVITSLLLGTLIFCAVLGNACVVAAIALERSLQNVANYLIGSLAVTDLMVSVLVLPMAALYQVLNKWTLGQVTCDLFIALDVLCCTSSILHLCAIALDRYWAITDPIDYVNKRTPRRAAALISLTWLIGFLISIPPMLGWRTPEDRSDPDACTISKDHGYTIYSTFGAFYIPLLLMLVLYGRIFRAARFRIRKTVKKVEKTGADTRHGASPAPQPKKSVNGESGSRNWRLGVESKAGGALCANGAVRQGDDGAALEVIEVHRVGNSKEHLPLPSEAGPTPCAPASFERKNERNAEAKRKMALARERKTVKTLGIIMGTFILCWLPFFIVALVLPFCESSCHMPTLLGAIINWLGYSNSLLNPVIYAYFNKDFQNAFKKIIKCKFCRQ
5-HT1A blocker: 5-HT1a (human) receptor antagonism; P08908; CHO 5-HT1a Ga15 NFAT-bla reporter, antagonist mode; inhibition, % at 10 µM; 62,000 compounds, 0.68% hits;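 active means inhibition above the mean of all tested compounds plus 3 SD, cut at about 43% in these data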;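 further: receptor stimulated by 5-CT agonist at 100 nM near EC80; beta-lactamase reporter measured by ratiometric fluorescence of a cleavable substrate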
Each line names hits and unclear results; the compound was inactive in the other large screens.

CCC(C(=O)N1CC2(C)CC1CC(C)(C)C2)N1C(=O)c2ccccc2C1=O (centres undefined)	none
CN(C)CCOc1ccccc1Cc1ccccc1	5HT1E ag 16.4 (no result: 5-HT1A blocker)
Cc1cc(C)c2c(=O)n(-c3ccccc3)[nH]c2n1	5HT1E ag 13
Nc1cc(C(=O)c2cccs2)ccc1Cl	none
CCOC(=O)C1CCN(C(c2cccnc2)c2c(NC(=O)c3ccco3)sc(C)c2C)CC1 (centres undefined)	5HT1E ag 52
CCCOc1ccccc1C1CC(=O)Nc2cc3c(cc21)OCCO3 (centres undefined)	HTR1E antagonist 71.0, 5-HT1A blocker 75.0
C=CCn1c(=N)c(C(=O)NCCCOC)cc2c(=O)n3cc(C)ccc3nc21	none
CS(=O)(=O)N1CCN(c2ccccc2F)CC1	none
O=C(CN(C(=O)C1CSC(=O)C1)c1ccccc1F)NCc1ccc2c(c1)OCO2 (centres undefined)	none
COc1ccc(C(=O)N2CCCC2)cc1	none
CCCn1c(N)c(N(C)C)c(=O)n(CC(=O)Nc2ccc(OC(F)(F)F)cc2)c1=O	none
C=CCn1c(=N)c(C(=O)NCCCOC)cc2c(=O)n3ccccc3nc21	5HT1a ag 20
CC(=O)C1(O)C(C)CC2C3CCC4CC(O)CCC4(C)C3=CCC21C (centres undefined)	none
CC(C)n1c(=NC(=O)c2ccco2)c(C#N)cc2c(=O)n3ccccc3cc21	5HT1E ag 9.2, 5HT1a ag 29
O=C(O)Cn1c(SC2CCCCC2)nc2ccccc21	5HT1a ag 19
COc1ccc(CCN2CC(C#N)=C3c4cc(OC)c(OC)cc4CCN3C2)cc1OC	HTR1E antagonist 38.1
Cc1ccc(-c2nc3nc4ccccc4nc3n2Cc2ccco2)cc1	5-HT1A blocker 50
CCCOC(=O)c1ccc(OCC(O)CN2CCN(C(=O)c3ccccc3)CC2)cc1 (centres undefined)	5HT1E ag 48
COCCNC(=O)CSc1nc2ccccc2c(=O)n1CCCC(=O)NCc1ccccc1	5HT1a ag 26 (no result: S1P3 agonist)
O=C1C2C3C=CC(CO)(O3)C2C(=O)N1c1ccccc1-c1ccccc1 (centres undefined)	HTR1E antagonist 103, 5-HT1A blocker 104
Cc1c(-c2ccc(F)cc2)nc(N)c(C#N)c1-c1ccco1	HTR1E antagonist 29.0
CCCOc1ccccc1C1CC(=O)NC2=C1C(=O)CCC2 (centres undefined)	none
Cc1sc(NC(=O)c2ccco2)c(C(c2cccnc2)N2CCN(c3ccc(F)cc3)CC2)c1C (centres undefined)	none
CC(C)OCCCn1c(=NC(=O)c2ccncc2)c(C#N)cc2c(=O)n3ccccc3nc21	5HT1E ag 9.1, 5HT1a ag 37
O=C1CC(c2cccnc2)c2cc3c(cc2N1)OCO3 (centres undefined)	none
N#CC1=C(N)N(c2ccccc2)C(c2ccco2)C1(C#N)C#N (centres undefined)	5HT1a ag 42
CCC(C)[C@@H](NC(=O)OC(C)(C)C)c1nnc(S(=O)(=O)Cc2cccc(C)c2)o1 (some centres undefined)	5-HT1A blocker 50.8
COc1ccc(C2CC(c3ccccc3)Nc3nc(N)nn32)cc1 (centres undefined)	none (no result: E coli RNAP, 5-HT1A blocker)
N=c1c(C(=O)NCc2ccc(F)cc2)cc2c(=O)n3ccccc3nc2n1CCCN1CCOCC1	5HT1a ag 31
C=CCNc1sc(C(=O)C(C)(C)C)c(N)c1C#N	none
CN(C)c1ccc(-c2nn3c(-c4ccc(Cl)cc4Cl)nnc3s2)cc1	HTR1E antagonist 37
COC(=O)Nc1nc(C)c(C(=O)N(C)C)s1	5HT1a ag 19.4
CN1CCN(S(=O)(=O)c2ccc(NC(=O)c3cccs3)cc2)CC1	none
Cc1nn(Cc2ccc(F)cc2)c(C)c1NC(=O)c1noc2c1CCCCC2	none
CCn1ncc(C2=NOC(C(=O)Nc3cccc(C(C)=O)c3)C2)c1C (centres undefined)	none
CCOC(=O)Nc1nc(C)c(C(=O)N(C)C)s1	none
CC(C)OC(=O)CSc1nnc(-c2cccnc2)n1N	HTR1E antagonist 29
CCOC(=O)c1cccc(NC(=O)CSc2nnnn2CC)c1	none
CCCCn1c(SCC(=O)N2CCCC2)nc2c1c(=O)n(C)c(=O)n2C	none
CCOC(=O)c1cc2c(=O)n3ccccc3nc2n(CCCOC)c1=NC(C)=O	5HT1a ag 23 (no result: S1P3 agonist)

Bioassay records as filed in PubChem.
